Source: paper PMC9071802 (RSC Advances, 2019)

Tested on: P. aeruginosa MH602 lasB reporter strain (PlasB: gfp(ASV))
Test: Quorum sensing inhibition assay, GFP fluorescence of lasB reporter strain
Format: cell-based, Pseudomonas aeruginosa
Conditions: for inhibition at 250 µM / inhibition at 62.5 µM / inhibition at 125 µM: Pseudomonas aeruginosa; for inhibition at 250 µM: read-out: Percentage inhibition of GFP fluorescence, 250 μM; for inhibition at 250 µM / inhibition at 62.5 µM / inhibition at 125 µM / Percentage inhibition of GFP fluorescence: ± standard deviation, NA: no activity; for inhibition at 62.5 µM: read-out: Percentage inhibition of GFP fluorescence, 62.5 μM; for inhibition at 125 µM: read-out: Percentage inhibition of GFP fluorescence, 125 μM
How it was run: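 The reporter is a chromosomal lasB promoter–gfp(ASV) fusion responsive to 3-oxododecanoyl-HSL. Cultures were grown overnight in LB10, then diluted 1:100 in ABT with 0.25% tryptone and 0.13% yeast extract plus ampicillin 100 µg mL⁻¹ and gentamicin 20 µg mL⁻¹. Test compound in DMSO was tested at 62.5, 125 or 250 µM, with 1% DMSO controls. Cultures were incubated at 37 °C and shaken briefly before each read. Fluorescence (ex 485/em 535 nm) and OD600 were read every 30 min for 20 h, in triplicate per experiment.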

Row | Compound | inhibition at 250 µM [%] | inhibition at 62.5 µM [%] | inhibition at 125 µM [%] | Percentage inhibition of GFP fluorescence (250 μM, 250 µM) [%] | Percentage inhibition of GFP fluorescence (62.5 μM) [%] | Percentage inhibition of GFP fluorescence (125 μM) [%] | Percentage inhibition of GFP fluorescence (250 μM) [%] | QSI activity (at 62.5–250 μM)
1 | CC(C)(C)c1ccc(-c2cn(CC(=O)Nc3nc4ccccc4[nH]3)nn2)cc1 [6l, N-(1H-Benzo[d]imidazol-2-yl)-2-(4-(4-(tert-butyl)phenyl)-1H-1,2,3-triazol-1-yl)acetamide] | 35.2 ± 8.78 | – | – | – | – | – | – | –
2 | CCCCCCCCCc1cn(CC(=O)Nc2nc3ccccc3[nH]2)nn1 [6d, N-(1H-Benzo[d]imidazol-2-yl)-2-(4-nonyl-1H-1,2,3-triazol-1-yl)acetamide] | 48.5 ± 12.7 | 30.6 ± 7.62 | 41.9 ± 4.5 | – | – | – | – | –
3 | O=C(CCCc1cn(CC(=O)NC2CCCCC2)nn1)Nc1nc2ccccc2[nH]1 [11b, N-(1H-Benzo[d]imidazol-2-yl)-4-(1-(2-(cyclohexylamino)-2-oxoethyl)-1H-1,2,3-triazol-4-yl)butanamide] | 12.9 ± 20.2 | – | – | – | – | – | – | –
4 | Cc1ccc(-c2cn(CC(=O)Nc3nc4cc(C)c(C)cc4[nH]3)nn2)cc1 [7i, N-(5,6-Dimethyl-1H-benzo[d]imidazol-2-yl)-2-(4-(p-tolyl)-1H-1,2,3-triazol-1-yl)acetamide] | 50.7 ± 12.3 | – | 14.9 ± 8.82 | – | – | – | – | –
5 | Cc1cc2nc(NC(=O)CCCc3cn(CC(=O)NC4CCCC4)nn3)[nH]c2cc1C [12a, 4-(1-(2-(Cyclopentylamino)-2-oxoethyl)-1H-1,2,3-triazol-4-yl)-N-(5,6-dimethyl-1H-benzo[d]imidazol-2-yl)butanamide] | 48.5 ± 5.25 | 28.5 ± 7.69 | 34.1 ± 12.6 | – | – | – | – | –
6 | Cc1cc2nc(NC(=O)Cn3cc(CSc4nc5ccccc5[nH]4)nn3)[nH]c2cc1C [7e, 2-(4-(((1H-Benzo[d]imidazol-2-yl)thio)methyl)-1H-1,2,3-triazol-1-yl)-N-(5,6-dimethyl-1H-benzo[d]imidazol-2-yl)acetamide] | 16 ± 26.1 | 15.1 ± 9.82 | – | – | – | – | – | –
7 | CCCCCCCCCc1cn(CC(=O)Nc2nc3cc(C)c(C)cc3[nH]2)nn1 [7d, N-(5,6-Dimethyl-1H-benzo[d]imidazol-2-yl)-2-(4-nonyl-1H-1,2,3-triazol-1-yl)acetamide] | 44.6 ± 3.87 | 37.1 ± 7.75 | 41.6 ± 5.08 | – | – | – | – | –
8 | Cc1cc2nc(NC(=O)Cn3cc(-c4ccc(O)cc4)nn3)[nH]c2cc1C [7j, N-(5,6-Dimethyl-1H-benzo[d]imidazol-2-yl)-2-(4-(4-hydroxyphenyl)-1H-1,2,3-triazol-1-yl)acetamide] | > 40 | 17.6 ± 6.21 | 24.2 ± 14.5 | 44.73 ± 13.15 | – | – | – | –
9 | O=C(Cn1cc(CCC(=O)Nc2nc3ccccc3[nH]2)nn1)Nc1ccccn1 [10b, N-(1H-Benzo[d]imidazol-2-yl)-3-(1-(2-oxo-2-(pyridin-2-ylamino)ethyl)-1H-1,2,3-triazol-4-yl)propanamide] | 28.5 ± 17.5 | 4.4 ± 2.93 | 15.6 ± 7.17 | – | – | – | – | –
10 | Cc1cc2nc(NC(=O)Cn3cc(-c4ccccc4)nn3)[nH]c2cc1C [7g, N-(5,6-Dimethyl-1H-benzo[d]imidazol-2-yl)-2-(4-phenyl-1H-1,2,3-triazol-1-yl)acetamide] | 47.6 ± 14.4 | 28.5 ± 8.41 | 29.9 ± 17.4 | – | – | – | – | –
11 | O=C(CCCc1cn(CC(=O)NC2CCCC2)nn1)Nc1nc2ccccc2[nH]1 [11a, N-(1H-Benzo[d]imidazol-2-yl)-4-(1-(2-(cyclopentylamino)-2-oxoethyl)-1H-1,2,3-triazol-4-yl)butanamide] | 51.2 ± 7.1 | 42.3 ± 10.3 | 45.9 ± 8.18 | – | – | – | – | –
12 | CCCCCc1cn(CC(=O)Nc2nc3ccccc3[nH]2)nn1 [6b, N-(1H-Benzo[d]imidazol-2-yl)-2-(4-pentyl-1H-1,2,3-triazol-1-yl)acetamide] | 43.5 ± 6.23 | 27.4 ± 2.36 | 38.8 ± 11.5 | – | – | – | – | –
13 | Cc1ccc(-c2cn(CC(=O)Nc3nc4ccccc4[nH]3)nn2)cc1 [6k, N-(1H-Benzo[d]imidazol-2-yl)-2-(4-(p-tolyl)-1H-1,2,3-triazol-1-yl)acetamide] | 35.9 ± 13.8 | 36.8 ± 6.63 | 32.3 ± 22.2 | – | – | – | – | –
14 | O=C(Cn1cc(Cn2cc(Cl)ccc2=O)nn1)Nc1nc2ccccc2[nH]1 [6f, N-(1H-Benzo[d]imidazol-2-yl)-2-(4-((5-chloro-2-oxopyridin-1(2H)-yl)methyl)-1H-1,2,3-triazol-1-yl)acetamide] | 58.8 ± 5.09 | 36.1 ± 10.7 | 52.7 ± 11.9 | – | – | – | – | –
15 | Cc1cc2nc(NC(=O)Cn3cc(-c4cccc([N+](=O)[O-])c4)nn3)[nH]c2cc1C [7n, N-(5,6-Dimethyl-1H-benzo[d]imidazol-2-yl)-2-(4-(3-nitrophenyl)-1H-1,2,3-triazol-1-yl)acetamide] | 46.7 ± 4.87 | 34.2 ± 7.43 | 34.4 ± 14.1 | – | – | – | – | –
16 | O=C(Cn1cc(-c2ccc(F)cc2)nn1)Nc1nc2ccccc2[nH]1 [6h, N-(1H-Benzo[d]imidazol-2-yl)-2-(4-(4-fluorophenyl)-1H-1,2,3-triazol-1-yl)acetamide] | 56.1 ± 1.77 | 49 ± 12.3 | 54.9 ± 2.42 | – | – | – | – | –
17 | Cc1cc2nc(NC(=O)CCCc3cn(CC(=O)NC4CCCCC4)nn3)[nH]c2cc1C [12b, 4-(1-(2-(Cyclohexylamino)-2-oxoethyl)-1H-1,2,3-triazol-4-yl)-N-(5,6-dimethyl-1H-benzo[d]imidazol-2-yl)butanamide] | 30.8 ± 26.4 | 5.35 ± 10.2 | 9.74 ± 20.7 | – | – | – | – | –
18 | CCCc1cn(CC(=O)Nc2nc3cc(C)c(C)cc3[nH]2)nn1 [7a, N-(5,6-Dimethyl-1H-benzo[d]imidazol-2-yl)-2-(4-propyl-1H-1,2,3-triazol-1-yl)acetamide] | 31.8 ± 11 | 19.9 ± 3.8 | 22.1 ± 14.7 | – | – | – | – | –
19 | O=C(CCCc1cn(-c2ccc([N+](=O)[O-])cc2)nn1)Nc1nc2ccccc2[nH]1 [11d, N-(1H-Benzo[d]imidazol-2-yl)-4-(1-(4-nitrophenyl)-1H-1,2,3-triazol-4-yl)butanamide] | 39.4 ± 4.6 | 21.2 ± 1.76 | 21.4 ± 2.62 | – | – | – | – | –
20 | COc1ccc(-c2cn(CC(=O)Nc3nc4ccccc4[nH]3)nn2)cc1 [6n, N-(1H-Benzo[d]imidazol-2-yl)-2-(4-(4-methoxyphenyl)-1H-1,2,3-triazol-1-yl)acetamide] | 20 ± 14 | – | 5.16 ± 16.6 | – | – | – | – | –
21 | N-(1H-Benzo[d]imidazol-2-yl)-2-(4-nonyl-1H-1,2,3-triazol-1-yl)acetamide [6e] | – | – | – | – | 24.87 ± 6.69 | 37.20 ± 6.71 | 41.31 ± 7.90 | –
22 | O=C(Cn1cc(-c2ccc(C(F)(F)F)cc2)nn1)Nc1nc2ccccc2[nH]1 [6o, N-(1H-Benzo[d]imidazol-2-yl)-2-(4-(4-(trifluoromethyl)phenyl)-1H-1,2,3-triazol-1-yl)acetamide] | 64.2 ± 7.3 | 57.5 ± 7.73 | 59.9 ± 7.99 | – | – | – | – | –
23 | Cc1cc2nc(NC(=O)CCCc3cn(CC(=O)Nc4ccccn4)nn3)[nH]c2cc1C [12c, N-(5,6-Dimethyl-1H-benzo[d]imidazol-2-yl)-4-(1-(2-oxo-2-(pyridin-2-ylamino)ethyl)-1H-1,2,3-triazol-4-yl)butanamide] | 48.3 ± 13.4 | – | 7.07 ± 11.8 | – | – | – | – | –
24 | Cc1cc2nc(NC(=O)Cn3cc(-c4ccc(Br)cc4)nn3)[nH]c2cc1C [7h, 2-(4-(4-Bromophenyl)-1H-1,2,3-triazol-1-yl)-N-(5,6-dimethyl-1H-benzo[d]imidazol-2-yl)acetamide] | 57.6 ± 7.43 | 31.2 ± 5.02 | 44.7 ± 14.3 | – | – | – | – | –
25 | O=C(CCc1cn(CC(=O)NC2CCCCC2)nn1)Nc1nc2ccccc2[nH]1 [10a, N-(1H-Benzo[d]imidazol-2-yl)-3-(1-(2-(cyclohexylamino)-2-oxoethyl)-1H-1,2,3-triazol-4-yl)propanamide] | 47.4 ± 2.69 | 38.4 ± 7.72 | 42.4 ± 8.46 | – | – | – | – | 38–47%
26 | CCCc1cn(CC(=O)Nc2nc3ccccc3[nH]2)nn1 [6a, N-(1H-Benzo[d]imidazol-2-yl)-2-(4-propyl-1H-1,2,3-triazol-1-yl)acetamide] | 50.5 ± 11.8 | 25.1 ± 0.37 | 35.3 ± 20.4 | – | – | – | – | –
27 | O=C(Cn1cc(-c2ccccc2)nn1)Nc1nc2ccccc2[nH]1 [6g, N-(1H-Benzo[d]imidazol-2-yl)-2-(4-phenyl-1H-1,2,3-triazol-1-yl)acetamide] | 46 ± 10.2 | 15.1 ± 5.83 | 17.4 ± 22 | – | – | – | – | –
28 | O=C(Cn1cc(-c2ccc(O)cc2)nn1)Nc1nc2ccccc2[nH]1 [6m, N-(1H-Benzo[d]imidazol-2-yl)-2-(4-(4-hydroxyphenyl)-1H-1,2,3-triazol-1-yl)acetamide] | 58.4 ± 7.75 | 34.4 ± 4.97 | 45.7 ± 6.21 | – | – | – | – | –
29 | O=C1C=C(Br)/C(=C/Br)O1 [Furanone 30, reference compound] | – | – | – | – | 77.33 ± 2.00 | 83.02 ± 3.15 | 86.86 ± 1.18 | –
30 | Cc1cc2nc(NC(=O)Cn3cc(-c4ccc([N+](=O)[O-])cc4)nn3)[nH]c2cc1C [7m, N-(5,6-Dimethyl-1H-benzo[d]imidazol-2-yl)-2-(4-(4-nitrophenyl)-1H-1,2,3-triazol-1-yl)acetamide] | 53.9 ± 9.78 | 21 ± 10.3 | 31.5 ± 16.2 | – | – | – | – | –
